# Measured values taken from publication PMC3319156 (Journal of Medicinal Chemistry, 2011).
# What was measured:
# [1] = target: T1, Tyr705 of Stat3 (Homo sapiens, UniProt P40763); experiment: Inhibition of constitutive Stat3 Tyr705 phosphorylation in MDA-MB-468 cells; type: cell-based
# Method in brief: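 MDA-MB-468 cells (4 × 10^5/well) were grown overnight in DMEM with 10% FCS. Prodrug was given from a 10 mM DMSO stock prepared fresh, for 2 h, or over a time course. After ice-cold PBS washes, cells were lysed (Hepes pH 7.4, Triton X-100, NaF, vanadate, protease inhibitors). 12 µg protein went on 8% SDS-PAGE/PVDF with 5% BSA block. Blots were probed for pStat3 Y705 by ECL, stripped at 50°C, and reprobed for total Stat3.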
# [2] = target: T1, Tyr705 of Stat3; settings: MDA-MB-468; cited from earlier work
# [3] = tested on: survivin; experiment: Expression of survivin in HCC-827 cells; type: cell-based; settings: HCC-827 lung line, 5 µM
# [4] = tested on: p38 MAPK; experiment: p38 MAPK phosphorylation in HCC-827 NSCLC cells; type: cell-based
# [5] = tested on: cyclin D1; experiment: Expression of downstream gene cyclin D1 in MDA-MB-468 cells; type: cell-based; settings: MDA-MB-468, 5 µM
# [6] = target: T2, Stat3 (Homo sapiens, UniProt P40763); experiment: EGF-stimulated Stat3 phosphorylation in MDA-MB-468 cells; type: cell-based; settings: MDA-MB-468, 5 µM, 1.5 h then EGF 30 min
# T2 sequence (P40763 whole entry): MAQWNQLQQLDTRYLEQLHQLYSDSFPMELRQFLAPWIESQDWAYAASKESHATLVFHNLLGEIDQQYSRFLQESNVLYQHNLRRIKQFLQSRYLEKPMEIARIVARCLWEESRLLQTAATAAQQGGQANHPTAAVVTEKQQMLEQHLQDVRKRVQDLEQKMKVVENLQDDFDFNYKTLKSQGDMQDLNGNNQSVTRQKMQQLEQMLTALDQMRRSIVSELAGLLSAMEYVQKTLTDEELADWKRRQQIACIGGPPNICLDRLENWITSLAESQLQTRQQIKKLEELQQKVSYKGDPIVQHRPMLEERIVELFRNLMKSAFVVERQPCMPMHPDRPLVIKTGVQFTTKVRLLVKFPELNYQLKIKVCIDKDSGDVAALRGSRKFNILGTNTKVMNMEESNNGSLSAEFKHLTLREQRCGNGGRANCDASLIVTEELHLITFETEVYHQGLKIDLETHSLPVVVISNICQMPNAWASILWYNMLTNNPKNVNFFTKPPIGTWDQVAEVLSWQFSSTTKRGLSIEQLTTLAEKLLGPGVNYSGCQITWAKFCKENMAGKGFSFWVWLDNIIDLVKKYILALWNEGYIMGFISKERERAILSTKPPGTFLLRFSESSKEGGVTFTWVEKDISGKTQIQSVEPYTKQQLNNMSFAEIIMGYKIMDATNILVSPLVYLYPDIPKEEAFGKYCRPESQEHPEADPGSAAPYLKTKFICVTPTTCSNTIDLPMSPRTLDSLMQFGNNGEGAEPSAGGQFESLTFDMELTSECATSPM
# [7] = target: T2, Stat3; experiment: IL-6-stimulated Stat3 phosphorylation in HEY ovarian cancer cells; type: cell-based; settings: 1.5 hour exposure then IL-6
# Method in brief: (§1)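 Hey, MeWo and A375 cells were seeded at 3 × 10^5 cells/well in RPMI1640 and cultured overnight, with a media change. Cells then received increasing test compound concentrations for 2 h. IL-6 at 10 ng/mL was present for the last 30 min. Lysates were blotted for pStat3 Y705 and total Stat3 as in the constitutive assay.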
# [8] = tested on: Ser473 of Akt; experiment: Akt Ser473 phosphorylation in MDA-MB-468 cells; type: cell-based
# [9] = target: pTyr705 Stat3 (Homo sapiens, UniProt P40763); type: cell-based; settings: MDA-MB-468, 5 µM, 2 h
# Chain of pTyr705 Stat3 (P40763 whole entry): as above
# Method in brief: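 MDA-MB-468 cells on slides were given DMSO or 5 µM test compound for 2 h. Cells were fixed in 4% paraformaldehyde, permeabilized with 0.5% Triton X-100 and blocked with 3% BSA. Staining used anti-pTyr705 Stat3 and an Alexa Fluor 594 secondary. Confocal imaging used identical microscope settings throughout.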
# [10] = tested on: Bcl-xL; experiment: Expression of downstream gene Bcl-xL in MDA-MB-468 cells; type: cell-based; settings: MDA-MB-468, 5 µM
# [11] = tested on: MDA-MB-468 cells; experiment: Cytotoxicity to MDA-MB-468 cells, MTT assay; type: cell-based; settings: MDA-MB-468, treated daily for three days
# Method in brief: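 MDA-MB-468 cells in DMEM with 10% FBS were plated at 1500 cells/well in triplicate, and the medium was changed the next day. Prodrug was dissolved fresh in ethanol to a 10 mM stock, diluted, and added. Further doses went into the same medium at 24 and 48 h, with final ethanol below 1%. Viability was read by MTT.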
# [12] = target: T2, Stat3; experiment: IL-6-stimulated Stat3 phosphorylation in MeWo melanoma cells; type: cell-based; settings: 1.5 hour exposure then IL-6
# Method in brief: as §1
# [13] = target: T2, Stat3; experiment: Stat3 phosphorylation in HCC-827 non-small-cell lung cancer cells; type: cell-based; settings: HCC-827, 5 µM
# [14] = tested on: cyclin D1; experiment: Expression of cyclin D1 in HCC-827 cells; type: cell-based; settings: HCC-827, 5 µM
# [15] = target: T2, Stat3; experiment: Constitutive Stat3 phosphorylation in SKOV3ip ovarian cancer cells; type: cell-based
# Method in brief: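 SKOV3-ip cells were seeded at 3 × 10^5 cells/well in McCoy's 5A medium and handled as for MDA-MB-468. Prodrug was added from a 10 mM DMSO stock made just before use, for 2 h. Cells were lysed in Hepes pH 7.4/Triton X-100 buffer with phosphatase and protease inhibitors. 12 µg protein was run on 8% SDS-PAGE, blotted for pStat3 Y705 by ECL, then stripped and reprobed for total Stat3.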
# [16] = tested on: H528; experiment: Growth inhibition of H528 NSCLC cells; type: cell-based; settings: H528, 5–10 µM, data not shown
# [17] = tested on: Tyr861 of the focal adhesion kinase (FAK); experiment: Constitutive FAK Tyr861 phosphorylation in MDA-MB-468 cells; type: cell-based
# Method in brief: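 Constitutive signal, no stimulus: MDA-MB-468 cells were plated overnight in DMEM/10% FCS and given test compound from a 10 mM DMSO stock for 2 h. Cells were lysed in Hepes pH 7.4 detergent buffer with phosphatase and protease inhibitors. Protein was separated by SDS-PAGE, blotted to PVDF, blocked with 5% BSA, and probed for pTyr861 FAK and total FAK.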
# [18] = tested on: Tyr694 of Stat5; experiment: Stat5 Tyr694 phosphorylation in MDA-MB-468 cells; type: cell-based
# [19] = tested on: Ser473 of Akt; experiment: Akt Ser473 phosphorylation in HCC-827 NSCLC cells; type: cell-based
# [20] = tested on: survivin; experiment: Expression of survivin in MDA-MB-468 cells; type: cell-based; settings: MDA-MB-468 breast line, data not shown
# [21] = target: T3, Tyr701 of Stat1 (Homo sapiens, UniProt P42224); experiment: IFNγ-stimulated Stat1 Tyr701 phosphorylation in MDA-MB-468 cells; type: cell-based; settings: MDA-MB-468, 1.5 h then 30 min IFNγ
# T3 sequence (P42224 1-750): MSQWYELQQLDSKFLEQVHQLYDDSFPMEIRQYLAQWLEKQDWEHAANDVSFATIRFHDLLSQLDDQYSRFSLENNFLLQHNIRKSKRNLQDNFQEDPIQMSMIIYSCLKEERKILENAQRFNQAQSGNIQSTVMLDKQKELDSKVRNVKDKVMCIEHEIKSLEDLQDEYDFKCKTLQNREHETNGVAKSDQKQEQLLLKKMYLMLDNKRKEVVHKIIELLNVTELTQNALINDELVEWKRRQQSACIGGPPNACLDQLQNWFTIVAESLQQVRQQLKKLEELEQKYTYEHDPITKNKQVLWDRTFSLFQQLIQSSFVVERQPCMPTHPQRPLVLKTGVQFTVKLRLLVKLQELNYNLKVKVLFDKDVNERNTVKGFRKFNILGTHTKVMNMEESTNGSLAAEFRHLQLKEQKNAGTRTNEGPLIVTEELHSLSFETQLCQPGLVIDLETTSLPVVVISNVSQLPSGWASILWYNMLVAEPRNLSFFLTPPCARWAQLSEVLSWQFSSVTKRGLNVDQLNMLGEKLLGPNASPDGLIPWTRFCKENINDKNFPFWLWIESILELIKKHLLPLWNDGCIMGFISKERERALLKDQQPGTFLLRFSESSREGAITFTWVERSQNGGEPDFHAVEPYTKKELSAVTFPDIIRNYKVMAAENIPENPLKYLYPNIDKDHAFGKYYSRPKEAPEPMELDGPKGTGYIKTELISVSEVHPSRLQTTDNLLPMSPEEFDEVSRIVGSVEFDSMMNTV
# Method in brief: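 MDA-MB-468 cells were prepared as for the Stat3 assay (plated overnight in DMEM/10% FCS) and exposed to increasing test compound concentrations for 1.5 h. Interferon γ was then added at 25 ng/mL for 30 min. Lysates were run on PAGE, blotted to PVDF, and probed for pTyr701 Stat1 and total Stat1 with chemiluminescent detection.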
# [22] = target: T2, Stat3; experiment: IL-6-stimulated Stat3 phosphorylation in A375 melanoma cells; type: cell-based; settings: A375, 1.5 hour exposure then IL-6
# Method in brief: as §1
# [23] = MDA-MB-468, 2 h treatment, western blot
# [24] = MDA-MB-468, single dose of 5 µM
# [25] = MDA-MB-468, 5 µM, 1.5 h then EGF 30 min
# [26] = MDA-MB-468, 25 µM, two hour treatment
# T1 sequence (P40763 whole entry): as the sequence (P40763 whole entry) above
smiles,measurement,setting,value
CC(C)(C)C(=O)OCOP(=O)(OCOC(=O)C(C)(C)C)C(F)(F)c1ccc(/C=C/C(=O)N[C@H]2CCc3cccc4c3N(C2=O)[C@H](C(=O)N[C@@H](CCC(N)=O)C(=O)NCc2ccccc2)C4)cc1 [compound 3],effect on level of pStat3,"[1]; MDA-MB-468, 2 h, increasing concentrations",reduced the level of pStat3 in a dose-dependent manner
same,concentration that completely inhibited constitutive phosphorylation of Stat3 Tyr705,[2],10 µM
"C/C(=C\C(=O)N[C@H]1CCc2cccc3c2N(C1=O)[C@H](C(=O)N[C@H](C)CCC(N)=O)C3)c1ccc(C(F)(F)P(=O)(OCOC(=O)C(C)(C)C)OCOC(=O)C(C)(C)C)cc1 [compound 34, βMF2Pm(POM2)Cinn-Haic-Apa]",expression of survivin,[3],reduced
same,phosphorylation of p38 MAPK,[4],no effect
same,expression of cyclin D1,[5],No inhibition
same,increase in Stat3 phosphorylation induced by EGF,[6],completely inhibited
same,IL-6-induced pStat3 formation,[7],inhibited pStat3 formation
same,concentration at which pStat3 was completely inhibited,[1]; [23],0.5 µM
same,concentration with noticeable inhibition of pStat3,[1]; [23],0.1 µM
same,time at which pStat3 formation was completely inhibited,[1]; [24],30 min
same,time for which complete inhibition of pStat3 was sustained,[1]; [24],4 h
same,Akt Ser473 phosphorylation,[8]; [25],do not inhibit Akt phosphorylation
same,Akt phosphorylation at high concentration,[8]; [26],inhibited phosphorylation
same,pStat3 nuclear localization,[9],abrogated nuclear localization
same,expression of Bcl-xL,[10],No inhibition
same,survival curves with daily dosing compared with single dose,[11],little change in the survival curves
same,IL-6-induced pStat3 formation,[12],inhibited pStat3 formation
same,duration of pStat3 inhibition,[13],at least 4 h
same,pStat3 level at 24 h,[13]; 24 h,had not returned to pretreatment levels
same,expression of cyclin D1,[14],not inhibited
same,concentration at which constitutively activated Stat3 was completely inhibited,[15],1 µM
same,inhibition,[16],< 20%
same,FAK phosphorylation at high concentration,[17]; [26],inhibited phosphorylation
same,FAK Tyr861 phosphorylation,"[17]; MDA-MB-468, 2 h treatment",no reduction of Tyr861 phosphorylation
same,Stat5 phosphorylation,[18]; [25],not inhibited
same,Stat5 phosphorylation at high concentration,[18]; [26],inhibited phosphorylation
same,phosphorylation of Ser473 of Akt,[19],no effect
same,expression of survivin,[20],reduced
same,concentration of complete inhibition of Stat1 phosphorylation,[21],5 µM
same,IL-6-induced pStat3 formation,[22],inhibited pStat3 formation
